# Shown are actives, neighbours in structure and some others; about 2.2% of the full set was active somewhere.
# miR122 inh = inhibitors of miR-122 in Huh7 cells; activation (reporter increase), % at 12.5 µM; Huh7 miR-122 Renilla luciferase sensor, 48 h; neutral wells = 0, positive control = 100; AID 602342; hit rate 0.3% among 340,000;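 active means mean replicate activation score at least 90 and every replicate individually at or above 90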;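 further: higher luciferase means less miR-122 activity so hits act as miR-122 inhibitors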
# NR2E3 ag-1 = agonists of human NR2E3 nuclear receptor; Q9Y5X4; CHO-S Gal4-NCOR/VP16-NR2E3 two-hybrid, luciferase; inhibition of corepressor binding, % at 3.98 µM; hit rate 0.35% among 360,000; AID 602229;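 active means inhibition above the mean of all tested compounds plus 3 SD, cut at about 70% in these data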;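 further: 0% = DMSO with NR2E3 transfected cells and 100% = cells lacking NR2E3 construct; higher means lower luciferase signal from less NR2E3 corepressor binding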
# Target sequence (Q9Y5X4 whole entry, looked up, the tested form may be a part): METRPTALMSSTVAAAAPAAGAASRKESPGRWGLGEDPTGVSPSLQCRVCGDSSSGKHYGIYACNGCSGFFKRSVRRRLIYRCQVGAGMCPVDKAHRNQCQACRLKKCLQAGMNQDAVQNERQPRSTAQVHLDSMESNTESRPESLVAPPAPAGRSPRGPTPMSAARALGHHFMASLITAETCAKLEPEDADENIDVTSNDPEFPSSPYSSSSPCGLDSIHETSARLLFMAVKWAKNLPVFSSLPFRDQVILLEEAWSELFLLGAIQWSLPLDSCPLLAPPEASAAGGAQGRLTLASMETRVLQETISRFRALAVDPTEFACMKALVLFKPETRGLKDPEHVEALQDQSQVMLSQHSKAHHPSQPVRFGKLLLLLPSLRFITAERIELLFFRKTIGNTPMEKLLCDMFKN
# Jurkat NFkB inh = lowers PMA/ionomycin-induced NF-kB signal in Jurkat cells; PMA/ionomycin-induced NF-kB luciferase reporter, luminescence; inhibition, % at 4 µM; hit rate 0.53% among 330,000; AID 435003; in the data active means inhibition above about 50%
# 697 NFkB inh = lowers PMA/ionomycin-induced NF-kB signal in 697 B cells. 697 B-cell NF-kB luciferase reporter, 16 h. inhibition, % at 4 µM. hit rate 0.33% among 330,000; in the data active means inhibition above about 35%
# FGF22 binding = binders of recombinant human FGF22 by thermal shift; Q9HCT0; SYPRO orange fluorescence; percent of sucrose octasulfate shift, DMSO zero; activity (Tm shift, normalised), % at 9.99 µM; hit rate 1.5% among 340,000; AID 651658;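 active means mean Tm shift, scaled 0 neutral to 100 positive control, at about 1.3% or above, every replicate too, limit read from the data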
# Target sequence (Q9HCT0 whole entry, looked up): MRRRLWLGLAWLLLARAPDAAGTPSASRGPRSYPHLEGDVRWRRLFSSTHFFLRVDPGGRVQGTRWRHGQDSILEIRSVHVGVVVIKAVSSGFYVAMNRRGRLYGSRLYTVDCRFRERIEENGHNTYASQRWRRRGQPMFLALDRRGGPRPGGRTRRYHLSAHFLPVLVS
# NR2E3 ag-2 = activates human photoreceptor nuclear receptor NR2E3. hit rate 0.12% among 320,000. inhibition of corepressor binding, % at 4.78 µM. AID 2300. GST-NR2E3/biotin-RetCOR TR-FRET, 1536-well. Q9Y5X4;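 active means percent inhibition above the cutoff of mean plus 3 SD of all tested compounds, set per screening campaign, cut at about 20% in these data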;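 further: 0% = DMSO wells and 100% = biotin wells as full block of FRET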
#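 Material: NR2E3–RetCOR corepressor complex / Incubation: Compound–protein incubation for 5 h at 4 °C / Dosing: compound at 4.8 µM, single dose / Detection: time-resolved FRET / Benchmarks: high control biotin, low control 0.6% DMSO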
# NR2E3 ag conf = NR2E3 agonism confirmed in two-hybrid assay | hit rate 51% among 2,300 | inhibition, % at 3.98 µM | CHO-S mammalian two-hybrid NR2E3-NCOR, luciferase luminescence | shares compounds with NR2E3 ag-1;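 active means average inhibition above a cutoff equal to the mean inhibition of all tested compounds plus one SD, cut at about 70% in these data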;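 further: 0% = DMSO in NR2E3 cells and 100% = DMSO in cells lacking NR2E3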
# VP16 counter = counter-screen for NR2E3 agonists: GAL4-VP16 reporter inhibitors. shares compounds with NR2E3 ag-1. CHO-S GAL4-VP16 luciferase reporter, luminescence. inhibition, % at 3.98 µM. hit rate 29% among 2,300;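 active means mean inhibition above a cutoff equal to the average over all tested compounds plus one standard deviation, cut at about 70% in these data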;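 further: luciferase from a UAS reporter driven by GAL4-VP16 transactivation; 0% = DMSO with VP16-transfected cells and 100% = DMSO with cells lacking VP16; higher means less reporter light so more repression of VP16 activity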
# * = called active by the depositor; / = no result shown; [ ] = another dose, or the depositor's remark.
SMILES,miR122 inh,NR2E3 ag-1,Jurkat NFkB inh,697 NFkB inh,FGF22 binding,NR2E3 ag-2,NR2E3 ag conf,VP16 counter
C[C@@H]1CN([C@H](C)CO)C(=O)c2cc(NC(=O)Nc3ccccc3)ccc2O[C@H]1CN(C)C(=O)Nc1ccc(F)cc1,3[16.7 µM],/,/,/,0,/,/,/
Cc1ccc(CNC(=O)c2cc3c(s2)CS(=O)(=O)C3)cc1,5,-16,5,-15,0,1,/,/
CC(C)NC(=O)N[C@@H]1CC[C@H](CC(=O)N2CCCCC2)O[C@H]1CO,-16[16.7 µM],/,/,/,/,/,/,/
O=C(C[C@H]1CC[C@H](NC(=O)Nc2cc(F)ccc2F)[C@@H](CO)O1)NCc1ccncn1,/,/,/,/,0,/,/,/
Cc1c(C(C)NC(=O)c2cc(COc3cccc4cnccc34)on2)cnn1C (centres undefined),-3,72*,36,-34,0,3,53,61
CCOC(=O)C(Cc1nc(OCc2ccccc2)cc(OCc2ccccc2)n1)=NO,-3,-12,/,/,0,/,/,/
CCSc1nsc(NC(=O)Nc2cccc(F)c2)n1,-23,93*,1,-48,0,3,99*,84*
CC(C)CC#Cc1ccc2c(c1)O[C@H](CN(C)Cc1cccnc1)[C@@H](C)CN([C@@H](C)CO)S2(=O)=O,14[16.7 µM],/,/,/,/,/,/,/
Cc1ccc(S(=O)(=O)Nc2ccc3nc(C)sc3c2)c(C)c1,80,67,0,-28,0,0,72*,64
O=C(C[C@@H]1C[C@H]2c3cc(NC(=O)CC4CC4)ccc3O[C@H]2[C@H](CO)O1)NCc1ccccc1F,1[16.7 µM],/,/,/,0,/,/,/
COc1ccc(NS(=O)(=O)c2ccc3oc(SC)nc3c2)cc1,/,74*,18,0,0,0,53,56
CCOC(=O)C(C)Sc1nc(-c2ccccn2)ncc1OC (centres undefined),/,44,-3,-5,0,-4,/,/
COc1ccc(NS(=O)(=O)c2ccc(C(=O)N3CCCCCC3)cc2)cc1,-2,76*,5,-14,0,/,37,48
CC(=NNC(=S)N1CC2CCC(CC2)C1)c1cnccn1,/,76*,/,/,0,/,-20,-26
N#C[C@H]1[C@H](c2ccccc2)[C@H](CO)N1C(=O)c1ccccc1F,/,/,/,/,0,/,/,/
COc1ccc(CCNC(=O)c2nnn(-c3ccc4c(c3)OCCO4)c2N)cc1OC,-4,66,31,-37,/,1,51,24
COCC(=O)N1[C@@H](CO)[C@@H]2c3ccccc3N(C(=O)Nc3ccccc3F)C[C@@H]21,3[16.7 µM],/,/,/,-1,/,/,/
COc1ccc(NC(=O)N2C[C@@H](O)COC[C@@H]3O[C@H](CC(=O)N4CCOCC4)CC[C@H]32)cc1,16[16.7 µM],/,/,/,0,/,/,/
COc1cccc(S(=O)(=O)N(C)C[C@@H]2Oc3ncc(/C=C/c4ccccc4)cc3C(=O)N([C@H](C)CO)C[C@@H]2C)c1,-7[16.7 µM],/,/,/,0,/,/,/
CCCCC(=O)N/N=C/c1ccc(Sc2cccc3cccnc23)o1,4,86*,9,-1,/,-1,-33,-18
N=C1SCC(=O)N1c1ncc(Cc2ccc(F)cc2)s1,1,97*,-5,-9,0,-2,57,22
COC(=O)CCCCC1SCC2NC(=O)NC21 (centres undefined),1,21,-13,-4,0,7,/,/
CC1=C(C(=O)NC2CCCc3c2cnn3-c2ccc(F)cc2F)OCCO1 (centres undefined),-1,66,8,-48,0,3,28,33
CO[C@H]1CN(C)C(=O)c2ccc(NC(=O)Nc3ccc4c(c3)OCO4)cc2OC[C@@H](C)NC[C@@H]1C,/,/,/,/,0,/,/,/
O=C1CSC(=S)N1c1ccc(F)cc1,/,/,-10,-4,/,-1,/,/
SMILES,miR122 inh,NR2E3 ag-1,Jurkat NFkB inh,697 NFkB inh,FGF22 binding,NR2E3 ag-2,NR2E3 ag conf,VP16 counter
Cc1cc(/C=N/n2cnnc2)c(C)n1-c1ccc(OCc2ccc(F)cc2)cc1,-4,48,7,-93,/,1,96*,85*
O=C(CN(c1ccccc1Cl)S(=O)(=O)c1ccccc1)N/N=C/c1ccccc1C(=O)O,/,-2,0,23,0,5,/,/
C=CCn1c(SCc2c(C)noc2C)nc2cc(C(=O)O)ccc2c1=O,-6,-45,8,2,/,-2,/,/
CC(Oc1ccccc1)C(=O)Nc1nc(-c2ccccn2)cs1 (centres undefined),/,-2,4,-38,0,/,/,/
Cc1noc(C)c1COC(=O)c1cccc(S(=O)(=O)N2CCCCCC2)c1,-14,62,26,-32,/,-1,45,58
O=C(N[C@H]1CC[C@H](CCNS(=O)(=O)c2cccc(Cl)c2)O[C@H]1CO)c1ccccc1,/,/,/,/,0,/,/,/
COCCCNC(=S)N1CCN(c2nc(-c3ccc(Cl)cc3)cs2)CC1,-5,65,/,/,0,/,73*,53
COCC#Cc1ccc([C@@H]2[C@@H](CO)N3CCCCN(Cc4cncnc4)C[C@H]23)cc1,-5[16.7 µM],/,/,/,0,/,/,/
O=C(C1CC1)N1CCCCN2[C@H](CO)[C@H](c3ccc(-c4ccncc4)cc3)[C@@H]2C1,28[16.7 µM],/,/,/,0,/,/,/
CC1(C(=O)Nc2ccc(Cl)c(Cl)c2)CCN1C(=O)Cc1ccc(-c2ccccc2)cc1 (centres undefined),-25,68,/,/,/,/,93*,73*
CC(C)CC(N)c1csc(NC(=O)c2cc(C(C)(C)C)nn2Cc2ccccc2)n1 (centres undefined),/,52,/,/,0,/,14,7
CCN(CC)CCNC(=O)C(=O)Nc1cc2c3c(c1)CCC(=O)N3CCC2,/,75*,-7,0,0,0,-9,-14
Cn1c(=O)n(C)c2cc(NS(=O)(=O)c3ccc4c(c3)CCCC4)ccc21,/,66,22,-4,/,1,85*,68
Cn1cc([N+](=O)[O-])c(C(=O)Nc2nc(-c3ccc(Cl)cc3)cs2)n1,-2,71*,7,4,/,2,47,0
c1ccc(-c2nnc(-c3ccccn3)nn2)nc1,8,-74,-75,-108,0,-3,/,/
C[C@@H]1CN([C@H](C)CO)C(=O)c2cc(C#CC3CC3)cnc2O[C@@H]1CN(C)C(=O)Nc1ccccc1,-5[16.7 µM],/,/,/,0,/,/,/

# From PubChem
